Assay results from paper PMC11582619 (Communications Biology, 2024).
“Also recorded” adds a separate entry of the source. Values belong to the molecule of their own block, whether it stands above or below them.

Key:
[1] = system: HepG2 cells; experiment: Oil Red O staining of ethanol-induced lipid storage in HepG2 cells; format: cell-based, human; details: compound 7.5 μmol/L
[2] = system: HepG2 cells; experiment: ROS levels by flow cytometry in ethanol-treated HepG2 cells; format: cell-based, human; details: ethanol + compound
[3] = Plasma concentration of SSa, SSB1 and SGA after oral SSa; format: in vivo, mice; details: for course of plasma level after administration (in words): after oral SSa 50 mg/kg
How it was run: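 Mice fasted 24 h, then given SSa 50 mg/kg by oral gavage. About 100 µL retro-orbital blood taken at 0, 0.5, 1, 2, 4, 6, 8, 10, 12 and 24 h; 9 mice per time point, three mice pooled per sample, n = 3. Plasma SSa, SSB1 and SGA measured by UHPLC-MS/MS against plasma-matrix calibration and QC standards. AUC by moment analysis with log-trapezoidal method.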

[4] = target: T1, Recombinant human SIRT1 protein (Homo sapiens, UniProt Q96EB6); experiment: Microscale thermophoresis; format: binding; details: Kd between SIRT1 and compound (MST), recombinant human SIRT1, RED-NHS labelled
T1 sequence (Q96EB6 1-747): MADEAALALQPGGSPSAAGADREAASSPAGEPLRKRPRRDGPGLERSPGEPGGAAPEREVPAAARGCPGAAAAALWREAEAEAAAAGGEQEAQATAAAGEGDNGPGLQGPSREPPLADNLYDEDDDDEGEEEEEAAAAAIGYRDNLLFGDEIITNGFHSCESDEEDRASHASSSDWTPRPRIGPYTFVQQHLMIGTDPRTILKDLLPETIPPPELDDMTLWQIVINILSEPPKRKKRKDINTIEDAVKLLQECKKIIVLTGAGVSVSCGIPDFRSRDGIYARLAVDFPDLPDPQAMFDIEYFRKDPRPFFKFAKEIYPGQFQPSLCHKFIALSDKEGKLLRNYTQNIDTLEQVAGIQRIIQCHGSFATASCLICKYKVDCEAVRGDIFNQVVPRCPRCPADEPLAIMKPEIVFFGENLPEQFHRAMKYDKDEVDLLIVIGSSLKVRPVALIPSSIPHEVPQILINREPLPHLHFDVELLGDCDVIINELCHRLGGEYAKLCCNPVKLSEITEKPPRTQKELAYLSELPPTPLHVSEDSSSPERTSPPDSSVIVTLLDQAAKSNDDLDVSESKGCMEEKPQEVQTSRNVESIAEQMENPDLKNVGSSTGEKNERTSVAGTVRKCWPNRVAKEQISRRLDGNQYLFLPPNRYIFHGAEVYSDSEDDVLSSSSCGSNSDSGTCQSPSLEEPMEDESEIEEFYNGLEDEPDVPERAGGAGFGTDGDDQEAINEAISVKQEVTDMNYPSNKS
How it was run: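 Recombinant human SIRT1 labelled with RED-NHS dye (30 min, room temperature, dark) and gel-filtered; pre-test checked labelling, adsorption and aggregation. Incubated 5 min at 24 °C before MST.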

[5] = system: liver, kidney, spleen, lung and heart; experiment: Short-term toxicity of SSa, 14 days by gavage, HE staining of organs; format: in vivo; details: male C57BL/6J mice, SSa 15 mg/kg/daily
[6] = system: SIRT1; experiment: Hepatic SIRT1 protein over time after gavage with SSa solution; format: in vivo, mice; details: 0-12 h after gavage with SSa solution
[7] = system: chronic-plus-binge ethanol-fed mice with hepatic SIRT1 knockdown; experiment: NIAAA model in mice with hepatic SIRT1 knockdown; format: in vivo, C57BL/6J mice
How it was run: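 Hepatic SIRT1 knockdown in C57BL/6J mice by tail-vein AAV8-TBG-miR30 shRNA against mouse SIRT1, with ZsGreen tag (1 × 10^12 vg/mouse); AAV8-TBG-ZsGreen as control. Four weeks later: NIAAA chronic-plus-binge ethanol model with oral test compound once daily for 7 days. Knockdown checked by liver ZsGreen fluorescence and SIRT1 western blot. Body weight tracked, n = 6.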

[8] = system: PGC-1α, PPAR-α, CPT-1α, ACC-1, SREBP-1C, FAS, SCD-1 (liver mRNA); format: in vivo, C57BL/6J mice; details: ethanol-fed mice, oral SSa
[9] = system: SIRT1; experiment: Immunostaining targeting SIRT1 in mouse liver; format: in vivo, C57BL/6J mice; details: ethanol-fed mice, oral SSa
How it was run: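 Male C57BL/6J mice (8 weeks) on the NIAAA chronic-plus-binge model: 5 days of Lieber–DeCarli control liquid diet, then 5% (v/v) ethanol liquid diet for 14 days. Oral SSa 5, 10 or 15 mg/kg once daily for 7 days. Day-15 oral ethanol binge; harvest under isoflurane 9 h later. Livers fixed in 4% paraformaldehyde, 5 µm sections, SIRT1 immunofluorescence imaged confocally; n = 3.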

[10] = cited from earlier work
[11] = system: chronic-plus-binge ethanol-fed mice; experiment: Chronic-plus-binge ethanol-fed; format: in vivo, C57BL/6J mice
[12] = system: SIRT1, SREBP-1C, PPAR-α and their target genes (liver mRNA); experiment: qRT-PCR of lipid metabolism genes and SIRT1 in liver of ALD mice; format: in vivo, C57BL/6J mice; details: ethanol-fed mice, oral SSa
How it was run: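 NIAAA chronic-plus-binge model in C57BL/6J mice: 14-day 5% ethanol Lieber–DeCarli diet, oral SSa (5–15 mg/kg) daily for 7 days, ethanol binge on day 15, liver harvested 9 h later. Liver mRNA measured by SYBR Green qRT-PCR (25 nmol/L primers), β-actin reference, delta-delta Ct method. Protein by western blot: 20 µg per lane, 10% SDS-PAGE, ECL detection.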

[13] = system: SIRT1, PGC-1α, PPAR-α, Deptor, mTOR, p-mTOR (liver); experiment: Western blot of liver proteins, with or without hepatic SIRT1 knockdown; format: in vivo, C57BL/6J mice; details: ethanol-fed mice, oral SSa
[14] = mice, after intragastric SSa 50 mg/kg

maximal (peak) plasma concentration [3, 14]: 105.12 ng/mL
time of first detection in plasma [3, 14]: 0.5 h
time of peak plasma concentration [3, 14]: 1 h
SMILES: C[C@H]1O[C@@H](O[C@H]2CC[C@@]3(C)[C@@H](CC[C@]4(C)[C@@H]3C=CC3=C5CC(C)(C)CC[C@]5(CO)[C@@H](O)C[C@]34C)[C@]2(C)CO)[C@H](O)[C@@H](O[C@@H]2O[C@H](CO)[C@@H](O)[C@H](O)[C@H]2O)[C@H]1O [SSB1, Saikosaponin B1]
ethanol-induced lipid droplet accumulation (Oil red O) [1]: had no significant effect
ethanol-induced ROS production [2]: had no effect on ROS
course of plasma level after administration (in words) ([3]; mice): undetectable after 6 h of administration; also recorded: quickly metabolized after administration

SMILES: C[C@H]1O[C@@H](O[C@H]2CC[C@@]3(C)[C@@H](CC[C@]4(C)[C@@H]3C=C[C@]35OC[C@@]6(CCC(C)(C)C[C@H]63)[C@@H](O)C[C@]54C)[C@]2(C)CO)[C@H](O)[C@@H](O[C@@H]2O[C@H](CO)[C@@H](O)[C@H](O)[C@H]2O)[C@H]1O [SSa, Saikosaponin A]
Kd [4]: ~25.2 µM
ethanol-induced lipid droplet accumulation (Oil red O) [1]: significantly reduced the lipid droplet accumulation induced by ethanol
short-term toxicity: pathological changes of liver, kidney, spleen, lung and heart (HE) [5]: no significant pathological changes
hepatic SIRT1 protein abundance over time [6]: enhanced hepatic SIRT1 protein abundance at 4–12 h
body weight with hepatic SIRT1 knockdown ([7]; SSa administration for 7 days): had no effect on body weight
NAD+/NADH with hepatic SIRT1 deficiency ([7]; ethanol-fed mice, oral SSa): the increase of NAD^+/NADH induced by SSa was also inhibited
hepatic pathology and lipid deposition with hepatic SIRT1 deficiency ([7]; ethanol-fed mice, oral SSa): prevents the SSa’s improvement in alcohol-induced hepatic pathology and lipid deposition
liver function recovery with hepatic SIRT1 knockdown ([7]; ethanol-fed mice, oral SSa): mitigated SSa’s improvement in alcohol-induced liver function recovery
ethanol-induced ROS production [2]: significantly limited ethanol-induced ROS production
liver PGC-1α, PPAR-α, CPT-1α mRNA with SIRT1 knockdown [8]: inhibits the upregulation of PGC-1α, PPAR-α, CPT-1α induced by SSa
liver mRNA of SREBP-1C, ACC1, FAS and SCD-1 ([8]; reversed by SIRT1 knockdown): decreased the mRNA expression of SREBP-1C, ACC1, FAS and SCD-1
SIRT1 entry into the nucleus (liver immunofluorescence) [9]: promoted SIRT1 entry into the nucleus
intestinal absorption after oral administration [10]: poor absorbance in the intestine when administered orally
toxicity under intravenous injection [10]: marked hemolysis under intravenous injection
body weight and liver index ([11]; SSa 5, 10, 15 mg/kg oral): improved body weight and liver index in a dose-dependent manner
NAD+/NADH ratio in liver homogenate ([11]; oral SSa): increased the NAD^+/NADH ratio
TC and TG in liver homogenate ([11]; oral SSa): significantly reduced alcohol-induced TC and TG accumulation in the liver
liver function and plasma TC, TG, γ-GT, De Ritis ratio ([11]; oral SSa): significantly ameliorated liver function and reduced the plasma TC, TG, γ-GT content and De Ritis ratio
liver lipid deposition (Oil red O staining) ([11]; oral SSa): reduced alcohol-induced liver lipid deposition in a dose-dependent manner
liver pathology (HE staining) ([11]; oral SSa): improves liver pathological injury
liver mRNA of SREBP-1C and its target genes [12]: decreased the elevation of SREBP-1C, ACC-1, FAS and SCD-1 induced by alcohol
alcohol-induced decrease of SIRT1 expression in the liver ([12]; mRNA and protein (Fig. 2I, J)): can reverse this phenomenon
maximal (peak) plasma concentration [3, 14]: 63.31 ng/mL
course of plasma level after administration (in words) ([3]; mice): almost completely metabolized after 2 h of administration
course of plasma level after administration (in words) ([3]; mice, listed as SSA): quickly metabolized after administration
Tmax ([3]; mouse, plasma, po, 50 mg/kg): 30 min
liver PGC-1α, PPAR-α and Deptor protein with SIRT1 deficiency [13]: decreases the expression of PGC-1α, PPAR-α and Deptor induced by SSa treatment
